This note sets out measurements from ChEMBL document CHEMBL3045864, “Fungistatic activity of bicyclo[4.3.0]-γ-lactones” (J Agric Food Chem, 2011).

≈ marks a conversion by molar mass, not a printed value.

Assay type in all cases: functional, organism-based
The test system of assay [1] is Fusarium culmorum. Description: Fungistatic activity against Fusarium culmorum AM 282 assessed as effect on diameter of fungal growth zone. A digest of the protocol: (§1)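 Agar dilution growth-zone assay. Lactones in DMSO were mixed into sterilized potato dextrose agar (0.01 mL DMSO per 1 mL agar) at final concentrations of 50–300 μg/mL. A fungal mycelium plug was placed on the agar and grown at 27 °C and 60–80% relative humidity. Growth-zone diameters were measured once DMSO-only control colonies reached 5.5–6.0 cm. Inhibition = (1 − Da/Db) × 100%. IC50 was taken from four concentrations, each run in triplicate. DDAC served as reference.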

Assay [2] has as its system Fusarium oxysporum. Briefly: Fungistatic activity against Fusarium oxysporum AM 13 assessed as effect on diameter of fungal growth zone. A digest of the protocol:
as §1

Assay [3] relates to Aspergillus ochraceus. Briefly: Fungistatic activity against Aspergillus ochraceus AM 456 assessed as effect on diameter of fungal growth zone. The method in brief: as §1
Assay [4] relates to Penicillium citrinum. Briefly: Fungistatic activity against Penicillium citrinum AM 354 assessed as effect on diameter of fungal growth zone. A digest of the protocol:
as §1

The test system of assay [5] is Fusarium tricinctum. Briefly: Fungistatic activity against Fusarium tricinctum AM 16 assessed as effect on diameter of fungal growth zone. The method in brief:
as §1

Where [6] appears, read: Fusarium culmorum, AM 282, read-out: IC50.
Where [7] appears, read: Fusarium oxysporum, AM 13, read-out: IC50.

On to `O=C1OC[C@@H]2CCCC[C@H]12`, for which the IC50 came to 169 mg/L (≈ 1210 µM) in assay [1] (setting [6]) and 261 mg/L (≈ 1860 µM) in assay [2] (setting [7]).
In the case of `CC1(C)OC(=O)[C@H]2CC=CC[C@H]21` (racemic), the half-inhibitory concentration (IC50) in assay [1] (setting [6]) was 183 mg/L (≈ 1100 µM); in assay [3], 159 mg/L (≈ 958 µM); in assay [4], 274 mg/L (≈ 1650 µM); in assay [5], 205 mg/L (≈ 1230 µM); in assay [2] (setting [7]) it was 188 mg/L (≈ 1130 µM).
For `O=C1OC[C@H]2C[C@@H](Br)[C@H](Br)C[C@@H]12` (racemic) the same measures were 81.5 mg/L (≈ 274 µM), 219 mg/L (≈ 735 µM), 306 mg/L (≈ 1030 µM), 110 mg/L (≈ 371 µM) and 30.1 mg/L (≈ 101 µM).
Turning to `O=C1OC[C@@H]2C[C@@H](Br)[C@H](Br)C[C@H]12`, the IC50 in assay [1] (setting [6]) was found to be 90.5 mg/L (≈ 304 µM); in assay [2] (setting [7]), 47.5 mg/L (≈ 159 µM).
For the compound `CC1(C)OC(=O)[C@H]2C[C@H]3O[C@H]3C[C@H]21` (racemic), the IC50 in assay [1] (setting [6]) is 142 mg/L (≈ 777 µM); in assay [3] it was 142 mg/L (≈ 780 µM); in assay [4], > 350 mg/L; in assay [5] it was 180 mg/L (≈ 991 µM); in assay [2] (setting [7]) it was 95.3 mg/L (≈ 523 µM).
For `O=C1OC(=O)[C@@H]2CC=CC[C@H]12`, the IC50 in assay [1] (setting [6]) was 310 mg/L (≈ 2040 µM); in assay [3], 287 mg/L (≈ 1880 µM); in assay [4] it was > 350 mg/L; in assay [5], 289 mg/L (≈ 1900 µM); in assay [2] (setting [7]), 220 mg/L (≈ 1450 µM).
Taken in the same sequence, the figures for `O=C1OC[C@H]2C[C@H]3O[C@H]3C[C@@H]12` (racemic) were 90.4 mg/L (≈ 586 µM), 141 mg/L (≈ 915 µM), 312 mg/L (≈ 2030 µM), 156 mg/L (≈ 1020 µM) and 72.2 mg/L (≈ 468 µM).
Taken in the same sequence, the figures for `O=C1OC[C@H]2CC=CC[C@@H]12` (racemic) were 184 mg/L (≈ 1330 µM), 171 mg/L (≈ 1240 µM), > 350 mg/L, 221 mg/L (≈ 1600 µM) and 282 mg/L (≈ 2040 µM).
On to `CC1(C)OC(=O)[C@@H]2CCCC[C@@H]21` (racemic), for which the IC50 in assay [1] is 134.5 mg/L (≈ 799 µM); in assay [3] it was 160 mg/L (≈ 949 µM); in assay [4], 292 mg/L (≈ 1730 µM); in assay [5], 213 mg/L (≈ 1260 µM); in assay [2], 179.1 mg/L (≈ 1060 µM).
Take `O=C1OC[C@H]2CCCC[C@@H]12` (racemic): the IC50 in assay [1] (setting [6]) was 147 mg/L (≈ 1050 µM); in assay [3], 187 mg/L (≈ 1330 µM); in assay [4], > 350 mg/L; in assay [5] it was 222 mg/L (≈ 1580 µM); in assay [2] (setting [7]) it was 314 mg/L (≈ 2240 µM).
Regarding `O=C1OC(=O)C2CCCCC12` (racemic), the IC50 in assay [1] (setting [6]) was 292 mg/L (≈ 1890 µM); in assay [3], 342 mg/L (≈ 2220 µM); in assay [4], > 350 mg/L; in assay [5] it was 303 mg/L (≈ 1960 µM); in assay [2] (setting [7]), 240 mg/L (≈ 1560 µM).
For `CC1(C)OC(=O)[C@H]2C[C@@H](O)[C@H](Br)C[C@H]21` (racemic) the same measures were 166 mg/L (≈ 632 µM), 220 mg/L (≈ 838 µM), 212 mg/L (≈ 806 µM), 162 mg/L (≈ 617 µM) and 170 mg/L (≈ 648 µM).
Taken in the same sequence, the figures for `O=C1OCC2CCC(O)CC12` (racemic) were 121 mg/L (≈ 773 µM), 212 mg/L (≈ 1360 µM), > 350 mg/L, 161 mg/L (≈ 1030 µM) and 127 mg/L (≈ 811 µM).
Taken in the same sequence, the figures for `CCCCCCCCCC[N+](C)(C)CCCCCCCCCC.[Cl-]` [DIDECYLDIMETHYLAMMONIUM CHLORIDE] were 24.5 mg/L, 51.3 mg/L, 41.6 mg/L, 27.9 mg/L and 24.2 mg/L.
Regarding `O=C1OC[C@@H]2C[C@@H]3O[C@@H]3C[C@H]12`, the IC50 stood at 59.7 mg/L (≈ 387 µM) in assay [1] (setting [6]) and 51.9 mg/L (≈ 337 µM) in assay [2] (setting [7]).
With `CC1(C)OC(=O)[C@@H]2CCCC[C@@H]21`, the IC50 in assay [1] (setting [6]) was determined as 121 mg/L (≈ 717 µM); in assay [2] (setting [7]) it was 162 mg/L (≈ 965 µM).
Taken in the same sequence, the figures for `O=C1OC[C@@H]2CC=CC[C@H]12` were 171 mg/L (≈ 1240 µM) and 222 mg/L (≈ 1610 µM).
With `CC1(C)OC(=O)[C@H]2C[C@@H](Br)[C@H](Br)C[C@H]21` (racemic), the IC50 in assay [1] (setting [6]) is 155 mg/L (≈ 474 µM); in assay [3], 121 mg/L (≈ 371 µM); in assay [4] it was 255 mg/L (≈ 782 µM); in assay [5], 191 mg/L (≈ 586 µM); in assay [2] (setting [7]), 80.2 mg/L (≈ 246 µM).
Taken in the same sequence, the figures for `O=C1OC[C@H]2CCC[C@H](Br)[C@@H]12` (racemic) were 133 mg/L (≈ 608 µM), 244 mg/L (≈ 1120 µM), 282 mg/L (≈ 1290 µM), 173 mg/L (≈ 791 µM) and 184 mg/L (≈ 840 µM).
Regarding `O=C1OC[C@@H]2C[C@@H](Br)[C@H](O)C[C@H]12` (racemic), the IC50 in assay [1] (setting [6]) is 172 mg/L (≈ 733 µM); in assay [3], 141 mg/L (≈ 599 µM); in assay [4], 292 mg/L (≈ 1240 µM); in assay [5] it was 211 mg/L (≈ 898 µM); in assay [2] (setting [7]), 141 mg/L (≈ 600 µM).
